# Screens deposited in PubChem BioAssay by several laboratories.
# NRP1-CendR mod – alters CendR peptide binding to human NRP-1; O14786; FAM-RPARPAR peptide binding to NRP-1, fluorescence polarization; inhibition, % at 25 µM; 360,000 tested, 0.85% active;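 active means inhibition or corrected inhibition above about 18%, plus a signal ratio from 0.5 to 1.5, limit read from the data, passing the limit was not always enough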
# Lipid droplet – modulators of hepatic lipid droplet formation; inhibition, % at 6.5 µM; AML12 mouse hepatocytes, oleate lipid droplets, BODIPY imaging; 240,000 tested, 0.4% active; AID 1656;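 active means lipid droplet intensity inhibited by at least 50%, with more than 500 cells counted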
#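 Material: mouse AML12 hepatocyte cell line, fixed after treatment; Timing: compound with oleate, overnight; Technique: high-content imaging of BODIPY-stained droplets and DAPI nuclei; Probe or stimulus: oleate, 100 µM final; Dosing: compound at 6.5 µM only.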
# m5-HT2A agonist – activates the mouse 5-HT2A serotonin receptor; P35363; CHO-K1 mHTR2A beta-arrestin complementation, luminescence; percent of 30 µM serotonin response; activation, % at 7.6 µM; 360,000 tested, 0.66% active; AID 624169;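 active means activation above a run cutoff, the mean activation of all tested compounds plus 3 SD, cut at about 14% in these data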;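 further: 0% = plate median of compound wells and 100% = 30 µM serotonin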
# Target sequence (P35363 whole entry, looked up): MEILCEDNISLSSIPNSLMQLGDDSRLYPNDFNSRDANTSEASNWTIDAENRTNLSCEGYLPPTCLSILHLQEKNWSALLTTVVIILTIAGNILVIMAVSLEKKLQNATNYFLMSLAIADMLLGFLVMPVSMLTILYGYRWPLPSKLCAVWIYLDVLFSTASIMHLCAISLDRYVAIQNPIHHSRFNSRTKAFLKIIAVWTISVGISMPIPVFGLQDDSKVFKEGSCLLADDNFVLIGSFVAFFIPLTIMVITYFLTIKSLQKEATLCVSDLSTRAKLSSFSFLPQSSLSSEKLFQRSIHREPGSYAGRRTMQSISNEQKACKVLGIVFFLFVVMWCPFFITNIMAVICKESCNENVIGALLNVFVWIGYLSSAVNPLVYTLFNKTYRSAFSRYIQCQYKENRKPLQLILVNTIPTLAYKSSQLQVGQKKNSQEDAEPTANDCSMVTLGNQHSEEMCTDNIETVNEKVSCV
# Arr AP2 block – inhibitors of human beta-arrestin and AP2 interaction | 340,000 tested, 0.31% active | inhibition, % at 10 µM | AID 504490 | FITC-arrestin peptide / GST-AP2 beads, flow cytometry; AP2 beta2 appendage carries R879A mutation;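 active means inhibition above a set limit, near 3 SD of compounds lacking own fluorescence, cut at about 54% in these data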;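 further: plate controls were DMSO wells for no effect and 5 µM unlabelled arrestin peptide for full effect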
#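 System: GST-AP2 R879A glutathione beads. Medium: PBS with 0.05% Tween 20 and 0.1% BSA. Also added: FITC-arrestin peptide, 50 nM. Incubation: 12 min plus 1 h, RT. Measured by: high-throughput flow cytometry of beads, ex 488, em 535 nm. Evaluation: percent drop in bead-associated FITC signal.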
# HGIII-sPLA2 inh – Blocks human group III sPLA2 activity; Q9NZ20; QFRET BODIPY PC-A2 liposome hydrolysis, fluorescence; inhibition, % at 12.2 µM; 370,000 tested, 0.56% active;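 active means inhibition above mean plus 3 SD of compounds lying within the high and low control bounds, cut at about 19% in these data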;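 further: 0% = median of test compound wells and 100% = no enzyme DMSO wells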
# PfM18AAP inh – PfM18AAP enzyme inhibition; recombinant PfM18AAP, H-Glu-NHMec fluorogenic cleavage; inhibition, % at 7.35 µM; 290,000 tested, 1.2% active; AID 1822;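 active means inhibition above the campaign mean inhibition over all tested compounds plus 3 SD, cut at about 28% in these data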;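 further: 0% = plate median of test compound wells and 100% = 2 mM ZnCl2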
# Arr-AP2 CP1 – human beta-arrestin and AP2 interaction inhibition, cherry pick; GST-AP2 beads, FITC arrestin peptide binding, flow cytometry; GST-fused beta2-adaptin appendage, R879A mutant; AID 504908; inhibition, % at 10 µM; 1,300 tested, 2% active; shares compounds with Arr AP2 block;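 active means inhibition above a set limit, roughly 3 SD of non-fluorescent compound noise, cut at about 38% in these data; inactive means inhibition at or below that limit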;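 further: loss of bead fluorescence from 50 nM FITC arrestin peptide bound to appendage; 0% = negative control wells and 100% = excess unlabelled arrestin peptide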
# GST-FITC bead – GST-GSH bead binding interference, counter-screen | inhibition, % at 10 µM | shares compounds with Arr AP2 block | AID 588338 | GST-fluorescein binding to GSH beads, fluorescence | 1,300 tested, 2% active;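 active means inhibition above 50%, about 3 SD of the inhibition seen with non-fluorescent compounds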;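 further: fluorescein maleimide labelled GST captured on 4 micron glutathione beads; higher means more loss of bead fluorescence from quenching or blocked binding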
# An asterisk follows results filed as active; . = not tested or not shown. This is a sample that favours compounds with a hit; in the whole collection about 3.3% have one here.
SMILES,NRP1-CendR mod,Lipid droplet,m5-HT2A agonist,Arr AP2 block,HGIII-sPLA2 inh,PfM18AAP inh,Arr-AP2 CP1,GST-FITC bead
CCN(CC)c1c(C)nc2ccc(C(=O)NCc3ccc4c(c3)OCO4)cn12,-11,.,-11,.,1,.,.,.
CN(c1ccccc1)S(=O)(=O)c1cccc(NC(=O)c2ccc(Cl)c([N+](=O)[O-])c2)c1,-1,.,-4,25,-7,.,.,.
CCn1c(=O)n(CC)c2cc(N3CCCC3)c(NC(=O)c3cc(Cl)ccc3OC)cc21,8,-7,9,54*,8,4,-1,3
CCOC(=O)C1CCN(C(=O)c2ccc(N3CCOCC3)c([N+](=O)[O-])c2)CC1,10,.,-2,64*,10,.,-7,-3
COC(=O)c1nc(-c2ccc(C)cc2)oc1N(C)C,2,.,3,59*,6,-5,10,11
Cc1occc1C(=O)NCc1cccs1,-7,-2,3,78*,0,1,9,0
COc1cc(/C=C(\C#N)c2nc3ccccc3[nH]2)ccc1OC(=O)c1ccco1,-38,19,-1,97*,-16,-4,13,-5
C/C(=N\NC(=O)Cc1csc(N2CCOCC2)n1)c1ccccc1,-9,-6,2,-1,3,2,.,.
CCOC(=O)C1(Cc2cccc(Cl)c2)CCCN(C(=O)c2cn[nH]c2)C1 (stereo not given),5,-1,1,67*,-12,1,4,-8
CCOc1ccc(C2=Nc3ccccc3C(c3ccc(N4CCOCC4)cc3)=NN2)cc1,3,.,-1,3,-7,3,.,.
Cc1cc(NC(=O)COC(=O)c2ccc(NS(=O)(=O)c3ccc(C)c(C)c3)cc2)no1,3,.,10,6,-28,-1,.,.
COc1ccccc1CCC[C@@H](CCS(=O)(=O)C(C)C)CC1CCCCC1,.,.,.,.,-4,.,.,.
Cc1cc(-c2ccc(C(C)C)c(S(=O)(=O)N3CCC(C)CC3)c2)on1,1,-11,11,58*,-2,2,7,-7
N#Cc1ccc(CSc2ccccn2)c(Cl)c1,2,-1,3,63*,16,0,-6,-7
CNC(=O)/C(=C\c1ccc([N+](=O)[O-])cc1)NC(C)=O,5,.,-2,-6,-3,5,.,.
O=C(CCCn1c(=O)[nH]c2ccccc2c1=O)Nc1ccc(F)cc1,10,15,4,57*,7,4,-9,-10
Cc1cccc(C)c1NC(=O)CNC(=O)C1CCCN(C(=O)c2ccc(Cl)cc2)C1 (stereo not given),-6,.,6,3,-9,.,.,.
Cc1nc2ccc(F)cc2cc1C(=O)NCC1CCCO1 (stereo not given),-36,12,1,105*,-3,0,11,0
C[C@H](CO)N1C[C@H](C)[C@@H](CN(C)S(=O)(=O)c2cn(C)cn2)Oc2cc(Br)ccc2S1(=O)=O,2,.,2,.,5,.,.,.
CCCN(CCC)C(=O)CSc1nc2n[nH]c(C)c2c(=N)n1-c1ccc(OCC)cc1,-5,.,-2,8,.,-5,.,.
C[C@H]1[C@@H](Cc2cc(Cl)cc(Cl)c2)N(c2ccccc2)c2ccccc2CN1Cc1ccccc1,-12,.,5,.,16,.,.,.
C[C@H](NC(=O)c1ccco1)C(=O)NNC(=O)COc1cccc(C(F)(F)F)c1,15,.,2,35,-30,.,.,.
CC1CCCN(CCCNC(=O)c2ccc3c(c2)N(Cc2ccccc2F)C(=O)c2ccccc2S3(=O)=O)C1 (stereo not given),8,-14,-17,59*,-16,-8,20,-14
O=C(c1ccnc(Cl)c1)N1CCCC(N2CCN(c3ccccc3F)CC2)C1 (stereo not given),-3,-1,8,63*,-2,0,2,-3
